Screening results from PubChem BioAssay.
Only some compounds are listed: those with a hit (about 4.6% of all), similar ones and a draw of the others.
TAAR1 antag: human TAAR1 antagonists, primary screen, Fluo-8 calcium fluorescence, CHO RD-HGA16 cells; Trace amine-associated receptor 1 (Homo sapiens), Q96RJ0; antagonist; inhibition, % at 3 µM; hit rate 1.5% among 360,000; AID 624466, 2012;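 active means inhibition above a per-plate cutoff, the mean inhibition of test compounds on that plate plus 3 SD, cut at about 49% in these data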
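Test system: CHO RD-HGA16 cells bearing hTAAR1 | Reagent: β-PEA, EC80 | Compound dosing: 3 µM, single point | Schedule: Dye loading 75 min at 37 °C, then 30 min room temperature | Signal: Calcium fluorescence with Fluo-8 | Evaluation: Percent inhibition of PEA-evoked calcium signal, max/basal emission ratio | Control set: DMSO-only wells and EC80 β-PEA-stimulated wells | Repeats: Singlicate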
OX1R antag-1: antagonists of human orexin 1 receptor (OX1R) | Orexin/Hypocretin receptor type 1 (Homo sapiens), O43613 | OX1R-expressing cells, FRET antagonist read-out | inhibition, % at 6.6 µM | hit rate 1.8% among 330,000; in the data active means inhibition mostly above about 38%, no sharp cut-off; inactive means mostly below about 40%
Target sequence (O43613 whole entry, looked up): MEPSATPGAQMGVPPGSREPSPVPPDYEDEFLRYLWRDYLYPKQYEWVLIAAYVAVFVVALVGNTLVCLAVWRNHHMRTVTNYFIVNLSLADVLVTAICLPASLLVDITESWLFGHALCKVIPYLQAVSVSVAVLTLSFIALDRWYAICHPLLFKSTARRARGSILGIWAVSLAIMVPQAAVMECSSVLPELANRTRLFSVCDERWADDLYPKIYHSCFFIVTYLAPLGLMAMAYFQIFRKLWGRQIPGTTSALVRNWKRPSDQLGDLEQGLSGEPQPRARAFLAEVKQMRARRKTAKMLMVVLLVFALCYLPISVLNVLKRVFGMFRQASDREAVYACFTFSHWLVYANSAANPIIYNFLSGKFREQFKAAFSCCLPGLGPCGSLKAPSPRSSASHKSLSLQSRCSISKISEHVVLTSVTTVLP
OX1R antag-2: OX1R (HCRTR1) antagonists, primary screen, fluorescence, CHO/OX1R cells, Fluo-8 calcium, orexin A; Orexin/Hypocretin receptor type 1 (Homo sapiens), O43613; Fluo-8 calcium fluorescence; inhibition, % at 5 µM; hit rate 0.43% among 330,000; AID 434989, 2010;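 active means inhibition above its plate's threshold, mean inhibition of all tested compounds on the plate plus 3 SD, cut at about 37% in these data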
TAAR1 ag: human TAAR1 agonists, primary screen, Fluo-8 calcium fluorescence, CHO RD-HGA16 cells | Trace amine-associated receptor 1 (Homo sapiens), Q96RJ0 | vehicle wells 0%, saturating PEA agonist 100% | activation, % at 3 µM | hit rate 0.99% among 360,000 | AID 624467, 2012;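 active means activation above the mean activation of all test compounds in the run plus 3 SD, cut at about 38% in these data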
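Test system: RD-HGA16 (CHO) cells co-expressing Gα16 and hTAAR1 | Doses: Single dose, 3 µM | Schedule: 17-24 h seeding, 75 min 37 °C dye, 30 min RT | Evaluation: % activation from peak over basal fluorescence ratio, DMSO-to-PEA scaled | Technique: Kinetic Fluo-8 calcium fluorescence | Benchmarks: Low control DMSO, high control PEA (EC100)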
CHO parental Ca: ATP-evoked calcium signal inhibitors, parental CHO, primary screen, counter-screen for OX1R antagonist project, cell-based, fluorescence, Fluo-8 calcium dye; inhibition, % at 5.6 µM; parental CHO-K1, ATP-induced calcium, Fluo-8 fluorescence; hit rate 0.63% among 330,000;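 active means inhibition above that plate's mean sample inhibition plus 3 SD, cut at about 26% in these data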
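material = parental CHO cells | also added = ATP as calcium-mobilizing challenge | dosing = single point at 5.6 µM | detection = intracellular calcium via Fluo-8 no-wash fluorescent dye | read-out = % inhibition | benchmarks = low control ATP plus DMSO, high control DMSO only | repeats = one well per compound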
GPR7 antag: GPR7 receptor antagonists, primary screen, cell-based, fluorescence, single concentration; Neuropeptides B/W receptor type 1 (Homo sapiens), P48145; GPR7-expressing cells, fluorescence antagonist assay; hit rate 1.1% among 290,000; inhibition, % at 4.4 µM; AID 1861, 2009; in the data active means inhibition above about 16%, passing the limit was not always enough;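 further: cells stimulated with the agonist NPW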
OX1R HTRF conf: OX1R (HCRTR1) antagonists, confirmation, cell-based, HTRF; shares compounds with OX1R antag-1; OX1R-expressing cells, HTRF antagonist assay; inhibition, % at 6.6 µM; hit rate 49% among 1,800; AID 492964, 2010; in the data active means inhibition above about 55%;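 further: CHO cells expressing OX1R stimulated with orexin A at about EC80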
CHO-K1 HTRF: signal inhibition in parental CHO-K1 cells, counter-screen for OX1R antagonist project, cell-based, HTRF; shares compounds with OX1R antag-1; HTRF counterscreen; inhibition, % at 6.6 µM; hit rate 48% among 1,800; AID 493232, 2011; in the data active means inhibition above about 17%
Hits are given with their value; – = inactive; · = not tested or not shown; + = active, no number; ! = a repeat was not active.

SMILES	TAAR1 antag	OX1R antag-1	OX1R antag-2	TAAR1 ag	CHO parental Ca	GPR7 antag	OX1R HTRF conf	CHO-K1 HTRF
CN(C)C(=O)c1cccc(-c2cnc3cccnn23)c1	–	·	·	–	·	·	·	·
O=[n+]1c2c(n([O-])c3cc(F)ccc31)CCCC2	–	81.8	–	–	–	–	–	53.7
O=C(CCN1C(=O)c2cccc3cccc(c23)C1=O)NC1CCS(=O)(=O)C1 (configuration not stated)	–	79	–	–	–	–	–	54
Cc1cc(O)ccc1NC(=O)Cc1cccc2ccccc12	–	·	·	–	·	·	·	·
Cc1ccc(C)c(N(CC(=O)NC(C)(C)C)C(=O)CNC(=O)c2cccs2)c1	–	115.1	–	–	–	–	–	–
Cc1cc(C)c(C(O)c2ncc(-c3ccccc3F)[nH]2)c(C)c1 (configuration not stated)	–	·	·	–	·	·	·	·
CN(C(=O)CSc1nnc(-c2ccccc2F)o1)c1ccccc1	–	–	–	–	–	·	·	·
CCCn1cnc2c(=O)oc3ccccc3c21	–	–	–	–	–	–	·	·
CC(C)Oc1cccc(C(=O)C2CCCN(Cc3cnc(N4CCCC4)s3)C2)c1 (configuration not stated)	–	–	–	–	–	–	·	·
O=C(Cc1ccc(Br)cc1)Nc1ccc(Cl)cc1	–	–	–	–	–	–	·	·
Cc1ccc(/C=C2\SC(=O)N(CCC(=O)N3CCN(C)CC3)C2=O)cc1	–	126.4	–	–	–	–	–	26.9
O=C(CN1C(=O)S/C(=C/c2cccs2)C1=O)N1CCOCC1	–	86	–	–	–	–	–	29
COc1cc(CN2CCC(n3nccc3NC(=O)CCCc3ccccc3)CC2)ccc1F	–	–	–	–	–	–	·	·
N#CC(=C=[N-])c1nc2ccccc2nc1-[n+]1ccccc1	–	98.0	–	–	–	–	63.6!	79.3
O=C1C(Cl)=C(NCCCO)C(=O)c2ccccc21	–	+	–	–	–	–	67.4	104.1
O=C(Nc1ccc(Br)cc1)c1cccc(N2C(=O)C3C4C=CC(C4)C3C2=O)c1 (configuration not stated)	–	–	–	–	–	–	·	·
Cc1ccc(Cn2cc(CN3CC(N4CCCC4)CS3(=O)=O)nn2)cc1 (configuration not stated)	–	·	·	–	·	·	·	·
NC(=O)CSc1nc2ccccc2c(=O)n1Cc1ccco1	–	–	–	–	–	–	·	·
O=C(CN1C(=O)S/C(=C/c2ccncc2)C1=O)N1CCOCC1	–	–	–	–	–	–	·	·
COC(=O)[C@]12C[C@H](CC(=O)NCC3CCCCC3)C(=O)N(CCC3=CCCCC3)C1=C[C@H](COCc1ccccc1)O[C@@H]2C	–	·	·	–	·	·	·	·
Cc1ccc(S(=O)(=O)N(C)c2ccc(OCC(=O)Nc3ccc(S(C)(=O)=O)cc3)cc2)cc1	–	·	·	–	·	·	·	·
O=C(c1cc([N+](=O)[O-])cc([N+](=O)[O-])c1)N1CCOCC1	–	110.9	–	–	–	–	–	78.0
N#Cc1cc(NC2CCCC2)c([N+](=O)[O-])cc1C#N	–	–	–	–	–	–	·	·
CCCCNC1=CC(=O)C(=O)c2ccccc21	–	161	–	–	–	–	88	101
O=C(Cc1ccccc1)NCC(=O)OCC(=O)c1ccc([N+](=O)[O-])cc1	–	85.7	–	–	–	–	–	41.9
